Measurements: ChEMBL document CHEMBL1128530, “Alpha- and beta-adrenoceptors: from the gene to the clinic. 1. Molecular biology and adrenoceptor subclassification” (J Med Chem, 1995)

Key:
[1] = biological target: T1, Alpha-1D adrenergic receptor (Homo sapiens, UniProt P25100); assay: Binding affinity against Alpha-1D adrenergic receptor, from human clones.
T1 sequence (P25100 whole entry): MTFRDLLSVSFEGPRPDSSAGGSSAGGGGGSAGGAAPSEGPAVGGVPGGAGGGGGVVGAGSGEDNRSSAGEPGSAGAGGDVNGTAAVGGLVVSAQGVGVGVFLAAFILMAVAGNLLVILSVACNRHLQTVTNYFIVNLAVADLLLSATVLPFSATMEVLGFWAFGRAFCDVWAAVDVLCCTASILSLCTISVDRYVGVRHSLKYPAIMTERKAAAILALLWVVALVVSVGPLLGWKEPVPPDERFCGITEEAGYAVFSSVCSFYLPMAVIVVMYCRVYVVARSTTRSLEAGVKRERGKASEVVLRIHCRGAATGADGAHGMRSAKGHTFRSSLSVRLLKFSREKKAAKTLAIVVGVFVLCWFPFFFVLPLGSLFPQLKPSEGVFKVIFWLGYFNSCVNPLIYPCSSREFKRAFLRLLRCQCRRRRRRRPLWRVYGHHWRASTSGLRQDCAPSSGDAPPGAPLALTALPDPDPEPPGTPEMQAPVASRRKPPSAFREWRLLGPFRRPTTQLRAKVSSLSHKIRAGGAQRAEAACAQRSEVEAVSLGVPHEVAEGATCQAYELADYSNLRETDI

[2] = biological target: T2, Alpha-1A adrenergic receptor (Bos taurus, UniProt P18130); assay: The compound was tested for binding affinity against Alpha-1A adrenergic receptor from bovine clones.
T2 sequence (P18130 whole entry): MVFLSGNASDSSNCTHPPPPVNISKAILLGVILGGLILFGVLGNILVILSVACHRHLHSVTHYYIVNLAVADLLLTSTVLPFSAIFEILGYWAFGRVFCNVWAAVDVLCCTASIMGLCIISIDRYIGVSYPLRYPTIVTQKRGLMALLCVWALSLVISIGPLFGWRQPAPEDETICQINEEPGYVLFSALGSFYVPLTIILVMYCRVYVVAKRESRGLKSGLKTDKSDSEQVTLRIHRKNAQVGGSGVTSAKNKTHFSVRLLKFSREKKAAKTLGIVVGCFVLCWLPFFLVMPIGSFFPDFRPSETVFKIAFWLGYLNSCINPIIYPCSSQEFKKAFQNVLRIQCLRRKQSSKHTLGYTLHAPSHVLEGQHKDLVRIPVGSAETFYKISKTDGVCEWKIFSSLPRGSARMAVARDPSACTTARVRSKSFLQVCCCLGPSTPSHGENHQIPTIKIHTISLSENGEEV

[3] = biological target: T3, Alpha-2A adrenergic receptor (Homo sapiens, UniProt P08913); assay: The compound was tested for binding affinity against Alpha-2A adrenergic receptor from human clones.
T3 sequence (P08913 whole entry): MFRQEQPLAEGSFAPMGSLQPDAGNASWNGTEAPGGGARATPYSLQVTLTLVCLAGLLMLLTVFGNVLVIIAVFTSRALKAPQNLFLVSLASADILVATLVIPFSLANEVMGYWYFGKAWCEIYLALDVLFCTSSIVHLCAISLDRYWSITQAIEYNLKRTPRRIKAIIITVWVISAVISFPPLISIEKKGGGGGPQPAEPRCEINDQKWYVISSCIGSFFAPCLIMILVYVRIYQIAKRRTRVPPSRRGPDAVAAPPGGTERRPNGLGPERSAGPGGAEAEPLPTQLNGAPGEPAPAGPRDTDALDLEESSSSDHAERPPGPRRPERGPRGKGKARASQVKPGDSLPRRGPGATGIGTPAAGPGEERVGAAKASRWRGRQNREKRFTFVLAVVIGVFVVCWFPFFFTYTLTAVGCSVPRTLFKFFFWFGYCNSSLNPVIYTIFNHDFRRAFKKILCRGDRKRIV
Outline: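 Human α2A-adrenoceptor clone expressed in CHO cells; radioligand binding read out as Ki (nM).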

[4] = biological target: T4, Alpha-1B adrenergic receptor (Homo sapiens, UniProt P35368); assay: The compound was tested for binding affinity against Alpha-1B adrenergic receptor, from human clones.
T4 sequence (P35368 whole entry): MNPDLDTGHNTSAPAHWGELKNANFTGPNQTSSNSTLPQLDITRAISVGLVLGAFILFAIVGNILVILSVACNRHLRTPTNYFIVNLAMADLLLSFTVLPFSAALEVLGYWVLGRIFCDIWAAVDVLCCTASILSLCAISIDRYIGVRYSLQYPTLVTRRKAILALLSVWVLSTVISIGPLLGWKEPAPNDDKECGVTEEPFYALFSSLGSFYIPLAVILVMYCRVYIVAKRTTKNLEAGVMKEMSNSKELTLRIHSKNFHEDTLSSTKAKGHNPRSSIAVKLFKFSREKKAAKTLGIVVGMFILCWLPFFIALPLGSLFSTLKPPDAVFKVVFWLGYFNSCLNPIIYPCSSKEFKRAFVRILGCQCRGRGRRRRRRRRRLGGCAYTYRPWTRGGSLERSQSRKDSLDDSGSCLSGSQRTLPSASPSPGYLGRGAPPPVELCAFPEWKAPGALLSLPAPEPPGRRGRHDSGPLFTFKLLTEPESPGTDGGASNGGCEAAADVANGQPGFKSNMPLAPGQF

[5] = biological target: T5, Alpha-1A adrenergic receptor (Homo sapiens, UniProt P35348); assay: Binding affinity against Alpha-1A adrenergic receptor from human clone
T5 sequence (P35348 whole entry): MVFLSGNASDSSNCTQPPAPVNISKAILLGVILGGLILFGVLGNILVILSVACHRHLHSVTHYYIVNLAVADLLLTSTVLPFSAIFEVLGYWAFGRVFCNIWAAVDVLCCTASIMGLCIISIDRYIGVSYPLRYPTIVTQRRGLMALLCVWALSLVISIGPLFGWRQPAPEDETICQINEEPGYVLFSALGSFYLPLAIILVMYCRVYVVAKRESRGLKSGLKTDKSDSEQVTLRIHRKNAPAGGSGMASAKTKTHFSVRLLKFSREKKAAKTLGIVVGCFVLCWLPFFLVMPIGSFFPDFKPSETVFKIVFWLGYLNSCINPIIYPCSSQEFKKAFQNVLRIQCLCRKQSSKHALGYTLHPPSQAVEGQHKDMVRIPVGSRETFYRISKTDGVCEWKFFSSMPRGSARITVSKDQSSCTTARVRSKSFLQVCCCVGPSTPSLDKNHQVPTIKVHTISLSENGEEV

[6] = biological target: T3, Alpha-2A adrenergic receptor; assay: Binding affinity against Alpha-2A adrenergic receptor, from human clones.
[7] = biological target: T2, Alpha-1A adrenergic receptor; assay: Binding affinity against Alpha-1A adrenergic receptor from bovine clone

SMILES | Ki [1] [nM] | Ki [2] [nM] | Ki [3] [nM] | Ki [4] [nM] | Ki [5] [nM] | Ki [6] [nM] | Ki [7] [nM]
COc1ccccc1N1CCN(CCCNc2c(C)c(=O)n(C)c(=O)n2C)CC1 | 21 | 4.4 | 612 | 92 |  |  | 
COc1cccc(OC)c1OCCNCC1COc2ccccc2O1 (stereo unspecified) |  |  |  |  | 0.37 | 3.5 | 0.35
O=C(NC1CCN(CCc2c[nH]c3ccccc23)CC1)c1ccccc1 [INDORAMIN] | 110 | 12 | 2240 | 29 |  |  | 
